The values that follow come from PMC6512341 (ACS chemical neuroscience, 2018).

Each structure is given as a SMILES string.

In data set [1] the test system is acetylated α-tubulin. As to the kind of experiment: α-Tubulin acetylation studies in HEK293 cells. It is filed as cell-based. Conditions: tested at 0.01, 0.1, 1, and 10 μM. In short, it runs like this: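 HEK293 cells plated 24 h ahead and treated at 70% confluency with 10 nM–10 µM. Lysed in MPER with protease inhibitors; 2 µg protein boiled, run on 12% gel, transferred to PVDF. Blocked in 5% milk/TBST; anti-acetyl-tubulin 1:3000 overnight at 4 °C, then HRP secondary 1:5000; ECL. Reprobed for total α-tubulin at 1:1000. Densitometric ratio normalized to 10 µM reference HDAC6 inhibitor; n = 3–4; one-way ANOVA vs vehicle.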

In a further data set the test system is MDR1. As to the kind of experiment: Permeability studies in MDCK-MDR1 cells. It is filed as in vitro ADME. Conditions: dog, MDCK-MDR1.
A further data set concerns MDR1 (P-gp). As to the kind of experiment: Permeability studies in MDCK-MDR1 cells. It is filed as in vitro ADME. The note with it: dog, MDCK-MDR1, efflux ratio, MDCK-MDR1 cell line.
Another data set relates to MDCK-MDR1 cell line. As to the kind of experiment: Permeability studies in MDCK-MDR1 cells. The format is in vitro ADME. Conditions: MDCK-MDR1 cell line.
Another data set deals with acetylated histone 3. The experiment in a line: Histone acetylation in N2a cells. Conditions: compared to vehicle. The format is cell-based. The method, boiled down: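 N2a cells treated at 1 µM or 10 nM; reference HDAC inhibitors served as positive controls. Histones extracted by kit; protein by micro BCA. Samples denatured in reducing buffer at 95 °C for 5 min and blotted to PVDF. Blocked in 5% BSA/TBST 1 h at RT; primaries overnight: acetyl-H3 K9+K14 1:1000, histone 4 1:1000. Ratios normalized to vehicle; n = 4; one-way ANOVA vs vehicle.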

Data set [2] concerns acetylated α-tubulin. As to the kind of experiment: α-Tubulin acetylation in N2a cells. The format is cell-based. The note with it: compared to vehicle.
Data set [3] concerns the target T1, HDAC6 (Homo sapiens, UniProt Q9UBN7).
T1 sequence (Q9UBN7 1-1215): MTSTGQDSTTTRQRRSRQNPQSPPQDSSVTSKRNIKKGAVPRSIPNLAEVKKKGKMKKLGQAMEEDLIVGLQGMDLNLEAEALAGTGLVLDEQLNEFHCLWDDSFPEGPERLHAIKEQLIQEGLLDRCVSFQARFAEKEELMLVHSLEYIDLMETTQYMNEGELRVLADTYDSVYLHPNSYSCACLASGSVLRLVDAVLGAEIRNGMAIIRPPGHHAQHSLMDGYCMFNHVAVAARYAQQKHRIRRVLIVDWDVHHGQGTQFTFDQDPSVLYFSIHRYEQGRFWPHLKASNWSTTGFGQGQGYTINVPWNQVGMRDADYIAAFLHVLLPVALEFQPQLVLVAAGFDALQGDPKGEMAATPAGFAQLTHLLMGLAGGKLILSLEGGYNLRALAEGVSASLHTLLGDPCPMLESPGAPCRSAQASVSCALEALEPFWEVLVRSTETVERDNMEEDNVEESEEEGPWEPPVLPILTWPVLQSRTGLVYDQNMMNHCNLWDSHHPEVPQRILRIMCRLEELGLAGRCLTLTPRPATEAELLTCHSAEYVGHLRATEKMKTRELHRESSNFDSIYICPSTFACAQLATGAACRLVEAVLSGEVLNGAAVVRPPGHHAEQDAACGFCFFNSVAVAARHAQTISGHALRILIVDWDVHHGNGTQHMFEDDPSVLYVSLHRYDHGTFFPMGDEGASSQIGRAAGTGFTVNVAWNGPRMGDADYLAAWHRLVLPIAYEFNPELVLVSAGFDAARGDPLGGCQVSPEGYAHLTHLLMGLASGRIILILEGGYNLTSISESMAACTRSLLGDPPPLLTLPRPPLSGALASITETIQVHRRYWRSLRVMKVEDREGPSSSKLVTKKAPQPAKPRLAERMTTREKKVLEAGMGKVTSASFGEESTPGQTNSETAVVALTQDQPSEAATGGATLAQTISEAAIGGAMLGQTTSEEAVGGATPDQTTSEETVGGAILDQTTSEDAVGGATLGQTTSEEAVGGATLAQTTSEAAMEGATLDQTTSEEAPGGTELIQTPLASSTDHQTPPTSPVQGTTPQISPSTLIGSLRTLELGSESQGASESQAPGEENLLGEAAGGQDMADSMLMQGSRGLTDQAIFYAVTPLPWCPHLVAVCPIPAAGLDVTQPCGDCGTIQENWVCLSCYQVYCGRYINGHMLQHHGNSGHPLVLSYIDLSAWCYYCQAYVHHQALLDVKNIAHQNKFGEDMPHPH
The experiment in a line: HDAC1–11 enzyme assays. The format is biochemical. Conditions: for HDAC6 activity (in words): Figure 1a, compared with phenylhydroxamate 1.

The conditions of data set [4]: cited from earlier work.
Data set [5] can be described thus: Brain/plasma pilot PK studies of TubA. The format is in vivo. Conditions: IV administration, WT mice.
The next data set relates to class IIa isoforms. The experiment in a line: HDAC1–11 enzyme assays. The note with it: Figure 2b and c. The format is biochemical, human. The method, boiled down:
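Human full-length recombinant HDAC4, 5, 7 and 9 with fluorogenic Ac-LGK(TFA)-AMC substrate. Enzyme–compound preincubation 5–10 min, then 2 h at 30 °C. Developer added; fluorescence read at plateau. 10-dose, 3-fold dilutions from 30 µM, in duplicate. IC50 from sigmoidal fit.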

Data set [6] deals with HDAC6. Conditions: cited from earlier work; for activity against HDAC6 (in words) / selectivity over HDAC1 (in words): Figure 1a.

Take `O=C(NO)c1ccc(CN2CCc3ccc(F)cc32)cc1` [Compound 11, 4-[(6-Fluoroindolin-1-yl)methyl]-N-hydroxybenzamide]: the “concentration at which acetylated α-tubulin levels are elevated” value (“concentration” below) with acetylated α-tubulin [1] was 1 µM. In the data set on MDR1, the Papp A→B at 2 h was determined as 10.5 ×10⁻⁶ cm/s and the Papp B→A at 2 h came to 11.1 ×10⁻⁶ cm/s. Also, the efflux ratio at 2 h with MDR1 (P-gp) was less than 1. For the same compound, the efflux ratio in the data set with MDCK-MDR1 cell line was 1.05.
On to `CC(/C=C/C(=O)NO)=C\[C@@H](C)C(=O)c1ccc(N(C)C)cc1` [TSA, Trichostatin A, reference compound], for which the “levels of acetylated histone 3 to histone 4” value with acetylated histone 3 is “increased levels of both acetylated α-tubulin and acetylated histone H3 significantly”. In the data set with acetylated α-tubulin [2], the “ratio of acetylated α-tubulin to α-tubulin” value is “increased levels of both acetylated α-tubulin and acetylated histone H3 significantly”.
In the case of `CN1CCc2c(c3ccccc3n2Cc2ccc(C(=O)NO)cc2)C1` [TubA, tubastatin A, reference compound], at HDAC6 [3] (Figure 2b and c), the “selectivity against HDAC8 (in words)” value is “poorer selectivity”; the “selectivity against the class I HDACs 1, 2, and 3 (in words)” value is given as “high selectivity”. Also, the AUCbrain/AUCplasma in data set [4] is recorded as 0.18. In addition, in the data set on MDR1, the Papp A→B at 2 h was found to be 2 ×10⁻⁶ cm/s and the Papp B→A at 2 h is 19.7 ×10⁻⁶ cm/s. Further, in the data set on MDCK-MDR1 cell line, the efflux ratio was 9.83. In addition, the brain/plasma ratio in data set [5] (8 min) amounted to 0.15. In addition, the brain/plasma ratio in [5] (60 min) came to 0.86.
Turning to `CN(C)c1ccc(Cc2ccc(C(=O)NO)cc2)cc1` [Compound 7, 4-[4-(Dimethylamino)benzyl]-N-hydroxybenzamide], the “concentration” value in the data set with acetylated α-tubulin [1] was 10 µM. In the data set on MDR1, the Papp A→B at 2 h turned out to be 17.6 ×10⁻⁶ cm/s and the Papp B→A at 2 h was 11 ×10⁻⁶ cm/s. Moreover, the efflux ratio at 2 h with MDR1 (P-gp) was less than 1. Also, the efflux ratio with MDCK-MDR1 cell line came out at 0.63.
In the data set on MDR1, `Cc1nc2ccccc2n1Cc1ccc(C(=O)NO)cc1F` [Compound 9, 3-Fluoro-N-hydroxy-4-[(2-methyl-1-benzimidazolyl)methyl]-benzamide] returned a Papp A→B at 2 h of 3.89 ×10⁻⁶ cm/s and a Papp B→A at 2 h of 13.2 ×10⁻⁶ cm/s. The efflux ratio at 2 h in the data set on MDR1 (P-gp) is greater than 2.5. For the same compound, the efflux ratio in the data set on MDCK-MDR1 cell line was 4.23. The “activity against the class IIa isoforms (in words)” value in the data set on class IIa isoforms was “strong activity”.
For the compound `O=C(NO)c1ccc(CN2CCc3ccc(Cl)cc32)cc1` [Compound 10, 4-[(6-Chloroindolin-1-yl)methyl]-N-hydroxybenzamide], in the data set on acetylated α-tubulin [1], the “concentration” value stood at 1 µM. In addition, in the data set on MDR1, the Papp A→B at 2 h is 9.14 ×10⁻⁶ cm/s and the basolateral-to-apical permeability (Papp B→A) at 2 h came to 5.54 ×10⁻⁶ cm/s. For the same compound, the efflux ratio at 2 h in the data set with MDR1 (P-gp) was less than 1. The efflux ratio in the data set on MDCK-MDR1 cell line is on record as 0.62.
On to `O=C(NO)c1ccc(Cn2cccc2)cc1` [Compound 4, 4-(1-Pyrrolylmethyl)-N-hydroxybenzamide], for which, in the data set on HDAC6 [6], the “activity against HDAC6 (in words)” value is on record as “nanomolar activity” and the “selectivity over HDAC1 (in words)” value was “high selectivity”.
For the compound `O=C(NO)c1ccc(Cn2cccn2)cc1` [Compound 6, 4-(1-Pyrazolylmethyl)-N-hydroxybenzamide], in the data set on acetylated α-tubulin [1], the “concentration” value amounted to 10 µM. Moreover, in the data set on MDCK-MDR1 cell line, the “Papp(A−B)” value is given as 7.35 10^−6, cm/s; the “Papp(B−A)” value was 5.24 10^−6, cm/s; the efflux ratio is recorded as 0.70.
On to `O=C(NO)c1ccccc1` [Compound 1, phenylhydroxamate, reference compound], for which the “selectivity over class I HDACs” value with HDAC6 [6] is given as “more than 10 fold”. The IC50 with HDAC6 [6] (read-out: IC50 against HDAC6) was 115 nM.
Consider `O=C(NO)c1ccc(Cn2ccc3ccccc32)cc1` [Compound 5, 4-(1-Indolylmethyl)-N-hydroxybenzamide], for which, in the data set on HDAC6 [6], the “activity against HDAC6 (in words)” value was “nanomolar activity” and the “selectivity over HDAC1 (in words)” value is on record as “high selectivity”.
Turning to `CCN(CC)Cc1ccc(C(=O)NO)cc1` [Compound 2, 4-[(Diethylamino)methyl]-N-hydroxybenzamide], at HDAC6 [3], the “HDAC6 activity (in words)” value is given as “reduced HDAC6 activity”.
In the data set with MDR1, `Cc1nc2ccc(F)cc2n1Cc1ccc(C(=O)NO)cc1` [Compound 8, 4-[(6-Fluoro-2-methyl-1-benzimidazolyl)methyl]-N-hydroxybenzamide] showed a Papp A→B at 2 h of 4.44 ×10⁻⁶ cm/s and a Papp B→A at 2 h of 13.4 ×10⁻⁶ cm/s. In addition, the efflux ratio at 2 h with MDR1 (P-gp) is greater than 2.5. In addition, the efflux ratio with MDCK-MDR1 cell line is 3.23. Besides, the “activity against the class IIa isoforms (in words)” value in the data set with class IIa isoforms is listed as “strong activity”.
`O=C(NO)c1ccc(CN2CCCC2)cc1` [Compound 3, N-Hydroxy-4-(pyrrolidin-1-ylmethyl)benzamide]: the “HDAC6 activity (in words)” value on HDAC6 [3] was “reduced HDAC6 activity”.
In the data set on MDR1, `Cn1c(NCc2ccc(C(=O)NO)cc2)nc2ccccc21` [Compound 12, N-Hydroxy-4-[[(1-methyl-1H-benz[d]imidazol-2-yl)amino]-methyl]benzamide] registered a Papp A→B at 2 h of 0.66 ×10⁻⁶ cm/s and a Papp B→A at 2 h of 2.05 ×10⁻⁶ cm/s. Further, the efflux ratio at 2 h in the data set with MDR1 (P-gp) is greater than 2.5. Besides, the efflux ratio in the data set on MDCK-MDR1 cell line came out at 2.95.

The Papp A→B is how fast a substance crosses the layer from the apical side. One may read the Papp B→A as how fast a substance crosses the layer from the basolateral side. As usually defined, the efflux ratio is the permeability from basolateral to apical divided by that in the opposite direction, in the common usage. What is called IC50 is the concentration that gives 50% inhibition.
